Laboratory results taken from ChEMBL document CHEMBL1137567, “First example of phosphoramidate approach applied to a 4'-substituted purine nucleoside (4'-azidoadenosine): conversion of an inactive nucleoside to a submicromolar compound versus hepatitis C virus” (J Med Chem, 2007).

Columns and labels:
[1] = Cytotoxicity activity against Huh7 cells by WST assay; format: cell-based, Huh-7; settings: human
Summary of the method: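 Cytotoxicity was read out as the CC50, the concentration lowering cell viability by 50%, from a WST viability readout. Cells were the HCV replicon cell line 2209-23, derived from Huh-7 and carrying a stable genotype 1b bicistronic replicon with a renilla luciferase reporter.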

[2] = test system: Hepatitis C virus; assay: Inhibition of HCV 1b in Huh7 cells by replicon assay; format: functional, organism-based, Hepacivirus hominis; settings: Huh-7
Summary of the method: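 Huh-7-derived line 2209-23 stably carrying a bicistronic HCV genotype 1b replicon with a renilla luciferase reporter. Replication was read out by the reporter. The EC50 is the concentration reducing HCV replication by 50%.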

Row | SMILES | CC50 [1] [µM] | EC50 [2] [µM]
1 | C[C@H](NP(=O)(OC[C@@]1(N=[N+]=[N-])O[C@@H](n2cnc3c(N)ncnc32)[C@H](O)[C@@H]1O)Oc1cccc2ccccc12)C(=O)OC(C)(C)C (some centres undefined) | > 100 | > 100
2 | C[C@H](NP(=O)(OC[C@@]1(N=[N+]=[N-])O[C@@H](n2cnc3c(N)ncnc32)[C@H](O)[C@@H]1O)Oc1cccc2ccccc12)C(=O)OCc1ccccc1 (some centres undefined) | > 100 | 0.22
3 | CCOC(=O)[C@H](C)NP(=O)(OC[C@@]1(N=[N+]=[N-])O[C@@H](n2cnc3c(N)ncnc32)[C@H](O)[C@@H]1O)Oc1ccccc1 (some centres undefined) | > 100 | 1.5
4 | C[C@H](NP(=O)(OC[C@@]1(N=[N+]=[N-])O[C@@H](n2cnc3c(N)ncnc32)[C@H](O)[C@@H]1O)Oc1ccccc1)C(=O)OC(C)(C)C (some centres undefined) | > 100 | > 100
5 | CCOC(=O)[C@H](C)NP(=O)(OC[C@@]1(N=[N+]=[N-])O[C@@H](n2cnc3c(N)ncnc32)[C@H](O)[C@@H]1O)Oc1cccc2ccccc12 (some centres undefined) | > 100 | 0.59
6 | C[C@H](NP(=O)(OC[C@@]1(N=[N+]=[N-])O[C@@H](n2cnc3c(N)ncnc32)[C@H](O)[C@@H]1O)Oc1ccccc1)C(=O)OCc1ccccc1 (some centres undefined) | > 100 | 4
7 | [N-]=[N+]=N[C@]1(CO)O[C@@H](n2cnc3c(N)ncnc32)[C@H](O)[C@@H]1O | > 100 | > 100
